Source: EPA's CvTdb concentration-time database

Legend:
Rat [1] = test: concentration in liver after dosing; details: 3360 h; dosed: Perfluorooctane Sulfonate; 20 mg/kg; oral; Male; Harlan Sprague Dawley
Rat [2] = test: concentration in liver after dosing; details: 864 h; dosed: Perfluorooctane Sulfonate; 20 mg/kg; oral; Female; F344
Rat [3] = test: concentration in brain after dosing; details: 1848 h; dosed: Perfluorooctane Sulfonate; 20 mg/kg; oral; Female; F344
Rat [4] = test: concentration in plasma after dosing; details: 24 h; dosed: Perfluorooctane Sulfonate; 2 mg/kg; oral; Female; Harlan Sprague Dawley
Rat [5] = test: concentration in kidney after dosing; details: 24 h; dosed: Perfluorooctane Sulfonate; 2 mg/kg; oral; Female; Harlan Sprague Dawley
Rat [6] = test: concentration in kidney after dosing; details: 6 h; dosed: Perfluorooctane Sulfonate; 2 mg/kg; oral; Female; Harlan Sprague Dawley
Rat [7] = test: concentration in kidney after dosing; details: 24 h; dosed: Perfluorooctane Sulfonate; 2 mg/kg; oral; Female; Harlan Sprague Dawley; remark: listed apart in the source
Rat [8] = test: concentration in kidney after dosing; details: 864 h; dosed: Perfluorooctane Sulfonate; 20 mg/kg; oral; Female; F344
Rat [9] = test: concentration in kidney after dosing; details: 864 h; dosed: Perfluorooctane Sulfonate; 2 mg/kg; oral; Female; Harlan Sprague Dawley
Rat [10] = test: concentration in brain after dosing; details: 3 h; dosed: Perfluorohexanoic Acid; 80 mg/kg; oral; Male; Harlan Sprague Dawley
Rat [11] = test: concentration in liver after dosing; details: 6 h; dosed: Perfluorohexanoic Acid; 80 mg/kg; oral; Female; Harlan Sprague Dawley
Rat [12] = test: concentration in liver after dosing; details: 0.5 h; dosed: Perfluorohexanoic Acid; 80 mg/kg; oral; Female; Harlan Sprague Dawley
Rat [13] = test: concentration in plasma after dosing; details: 0.25 h; dosed: Perfluorohexanoic Acid; 40 mg/kg; iv; Male; F344
Rat [14] = test: concentration in plasma after dosing; details: 0.25 h; dosed: Perfluorohexanoic Acid; 40 mg/kg; iv; Male; F344; remark: listed apart in the source
Rat [15] = test: concentration in plasma after dosing; details: 0.25 h; dosed: Perfluorohexanoic Acid; 40 mg/kg; iv; Male; F344; remark: listed apart in the source
Rat [16] = test: concentration in plasma after dosing; details: 1 h; dosed: Perfluorohexanoic Acid; 80 mg/kg; oral; Male; Harlan Sprague Dawley
Rat [17] = test: concentration in plasma after dosing; details: dosed: Perfluorohexanoic Acid, 40 mg/kg, iv, Male, F344
Rat [18] = test: concentration in plasma after dosing; details: 0.75 h; dosed: Perfluorohexanoic Acid; 80 mg/kg; oral; Male; Harlan Sprague Dawley
human = test: concentration in expired air after dosing; details: dosed: trichloroethylene, 100 ppm, inhalation, duration: 4 hr, person
Method in brief: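 Sampling and analytical methods are those of each source and frequently went unreported. The concentration-versus-time and amount-versus-time points were compiled from published in vivo toxicokinetic studies and two structured collections. Most were digitised from plot screenshots with WebPlotDigitizer, with others copied from tables, in the reported units.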

Rat [19] = test: concentration in plasma after dosing; details: 5 min; dosed: Gemfibrozil; 100 mg/kg; oral; Male; Sprague-Dawley
Rat [20] = test: concentration in plasma after dosing; details: 0.5 h; dosed: Gemfibrozil; 100 mg/kg; oral; Male; Sprague-Dawley
Rat [21] = test: concentration in plasma after dosing; details: 24 h; dosed: Gemfibrozil; 50 mg/kg; oral; Male; Sprague-Dawley
Rat [22] = test: concentration in plasma after dosing; details: 10 min; dosed: Gemfibrozil; 4.29 mg/kg; oral; Male; Sprague-Dawley
Rat [23] = test: concentration in plasma after dosing; details: 10 h; dosed: Gemfibrozil; 4.29 mg/kg; oral; Male; Sprague-Dawley
Rat [24] = test: concentration in brain after dosing; details: 2 h; dosed: 2-Methyltetrahydrofuran; 40 mg/kg; iv; Female; Harlan Sprague Dawley
Rat [25] = test: concentration in brain after dosing; details: 0.5 h; dosed: 2-Methyltetrahydrofuran; 40 mg/kg; iv; Female; Harlan Sprague Dawley
Rat [26] = test: concentration in brain after dosing; details: 0.75 h; dosed: 2-Methyltetrahydrofuran; 40 mg/kg; iv; Male; Harlan Sprague Dawley
Rat [27] = test: concentration in brain after dosing; details: 0.75 h; dosed: 2-Methyltetrahydrofuran; 40 mg/kg; iv; Male; Harlan Sprague Dawley; remark: listed apart in the source
Rat [28] = test: concentration in plasma after dosing; details: 0.5 h; dosed: 2-Methyltetrahydrofuran; 40 mg/kg; iv; Male; Harlan Sprague Dawley
Rat [29] = test: concentration in plasma after dosing; details: 0.2 h; dosed: 2-Methyltetrahydrofuran; 40 mg/kg; iv; Male; Harlan Sprague Dawley
Rat [30] = test: concentration in plasma after dosing; details: 6 h; dosed: 2-Methyltetrahydrofuran; 40 mg/kg; iv; Male; Harlan Sprague Dawley
Rat [31] = test: concentration in plasma after dosing; details: 6 h; dosed: 2-Methyltetrahydrofuran; 40 mg/kg; iv; Male; Harlan Sprague Dawley; remark: listed apart in the source
Rat [32] = test: concentration in liver after dosing; details: 3 h; dosed: Fluorotelomer alcohol 8+2; 24 mg/kg; oral; Male; Harlan Sprague Dawley
Rat [33] = test: concentration in brain after dosing; details: 12 h; dosed: Fluorotelomer alcohol 8+2; 80 mg/kg; oral; Female; Harlan Sprague Dawley
Rat [34] = test: concentration in liver after dosing; details: 3 h; dosed: Fluorotelomer alcohol 8+2; 80 mg/kg; oral; Female; Harlan Sprague Dawley
Rat [35] = test: concentration in liver after dosing; details: 1 h; dosed: Fluorotelomer alcohol 8+2; 24 mg/kg; oral; Male; Harlan Sprague Dawley
Rat [36] = test: concentration in plasma after dosing; details: dosed: Fluorotelomer alcohol 8+2, 12 mg/kg, oral, Male, Harlan Sprague Dawley
Rat [37] = test: concentration in kidney after dosing; details: 3 h; dosed: Fluorotelomer alcohol 8+2; 24 mg/kg; oral; Male; Harlan Sprague Dawley
Rat [38] = test: concentration in kidney after dosing; details: 12 h; dosed: Fluorotelomer alcohol 8+2; 24 mg/kg; oral; Male; Harlan Sprague Dawley

O=S(=O)([O-])C(F)(F)C(F)(F)C(F)(F)C(F)(F)C(F)(F)C(F)(F)C(F)(F)C(F)(F)F [Perfluorooctane Sulfonate]
Details	concentration in brain [ng/g]	concentration in kidney [ng/g]	concentration in liver [ng/g]	concentration in plasma [ng/mL]
Rat [1]	–	–	29100	–
Rat [2]	–	–	77100	–
Rat [3]	1910	–	–	–
Rat [4]	–	–	–	5040
Rat [5]	–	9700	–	–
Rat [6]	–	9250	–	–
Rat [7]	–	5720	–	–
Rat [8]	–	35600	–	–
Rat [9]	–	1390	–	–

O=C(O)C(F)(F)C(F)(F)C(F)(F)C(F)(F)C(F)(F)F [Perfluorohexanoic Acid]
Details	concentration in brain [ng/g]	concentration in liver [ng/g]	concentration in plasma [ng/mL]
Rat [10]	1460	–	–
Rat [11]	–	6260	–
Rat [12]	–	23800	–
Rat [13]	–	–	6480
Rat [14]	–	–	14700
Rat [15]	–	–	7150
Rat [16]	–	–	146000
Rat [18]	–	–	129000

Rat [17]
Details	concentration in plasma [ng/mL]
0.5 h	23200
12 h	120

ClC=C(Cl)Cl [trichloroethylene]
human
Details	concentration in expired air [ppm]
0.2144 h	4.28
0.5331 h	2.8
1.023 h	1.97
2.042 h	1.38
4.039 h	0.761
5.983 h	0.736
7.98 h	0.579
10.1 h	0.488

Cc1ccc(C)c(OCCCC(C)(C)C(=O)O)c1 [Gemfibrozil]
Details	concentration in plasma [ng/mL]
Rat [19]	1690
Rat [20]	33900
Rat [21]	846
Rat [22]	657
Rat [23]	405

CC1CCCO1 (stereo not drawn) [2-Methyltetrahydrofuran]
Details	concentration in brain [ng/mL]	concentration in plasma [ng/mL]
Rat [24]	9940	–
Rat [25]	12700	–
Rat [26]	11300	–
Rat [27]	15400	–
Rat [28]	–	25600
Rat [29]	–	36100
Rat [30]	–	16.9
Rat [31]	–	10.8

O=C(O)CCC(F)(F)C(F)(F)C(F)(F)C(F)(F)C(F)(F)C(F)(F)C(F)(F)F [Fluorotelomer acid 7+3]
Details	concentration in brain [ng/g]	concentration in kidney [ng/g]	concentration in liver [ng/g]
Rat [32]	–	–	2680
Rat [33]	484	–	–
Rat [34]	–	–	10700
Rat [35]	–	–	588
Rat [37]	–	1450	–
Rat [38]	–	573	–

Rat [36]
Details	concentration in plasma [ng/mL]
0.25 h	152
6 h	522
